In the library only some 2% were active in any assay of this set; here they are far more common.
Neddylation inh: cullin neddylation inhibition | 360,000 compounds, 0.58% hits | TR-FRET cullin neddylation, biochemical | calls only at 25 µM; in the data active = inhibition above about 36%
NR2E3 ag-1: NR2E3 (human) agonism. Q9Y5X4. GST-NR2E3/biotin-RetCOR TR-FRET, 1536-well. inhibition of corepressor binding, % at 4.78 µM. 320,000 compounds, 0.12% hits. AID 2300;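 active = percent inhibition above the cutoff of mean plus 3 SD of all tested compounds, set per screening campaign, cut at about 20% in these data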
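System: GST-tagged NR2E3 plus biotinylated RetCOR corepressor; Buffer or medium: pH 7.5 Tris-based buffer; Probe or stimulus: RetCOR corepressor, biotinylated, 7 nM; Doses: compound at 4.8 µM, single dose; Schedule: 5 h incubation at 4 °C; Technique: time-resolved FRET; Evaluation: percent inhibition of TR-FRET ratio; Replication: one well per compound, singlicate testing.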
NR1D1 modulator: Rev-erb alpha (human) modulation | Rev-erbα–FITC-DNA binding, fluorescence polarization, 90 min | activity, % at 10 µM | 370,000 compounds, 0.79% hits | P20393;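 active = activity above about 14%, limit read from the data; passing the limit was not always enough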
Target sequence (P20393 whole entry, looked up): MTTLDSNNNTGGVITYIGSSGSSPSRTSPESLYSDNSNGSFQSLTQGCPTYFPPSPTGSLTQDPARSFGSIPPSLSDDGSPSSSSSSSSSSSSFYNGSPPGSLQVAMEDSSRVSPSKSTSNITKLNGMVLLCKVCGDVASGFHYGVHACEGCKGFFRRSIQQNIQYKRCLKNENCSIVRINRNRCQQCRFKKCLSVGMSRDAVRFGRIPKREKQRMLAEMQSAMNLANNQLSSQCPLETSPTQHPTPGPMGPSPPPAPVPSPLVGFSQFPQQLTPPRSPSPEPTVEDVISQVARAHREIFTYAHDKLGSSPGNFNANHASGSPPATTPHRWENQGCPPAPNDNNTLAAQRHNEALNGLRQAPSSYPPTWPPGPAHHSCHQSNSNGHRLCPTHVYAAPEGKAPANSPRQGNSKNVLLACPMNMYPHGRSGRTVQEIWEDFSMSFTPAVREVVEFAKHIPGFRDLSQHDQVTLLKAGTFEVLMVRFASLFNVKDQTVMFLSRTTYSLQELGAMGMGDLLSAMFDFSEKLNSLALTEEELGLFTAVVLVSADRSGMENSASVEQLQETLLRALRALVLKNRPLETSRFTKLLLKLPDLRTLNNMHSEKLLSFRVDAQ
NR2E3 ag-2: human photoreceptor-specific nuclear receptor agonism | 360,000 compounds, 0.35% hits | AID 602229 | CHO-S Gal4-NCOR/VP16-NR2E3 two-hybrid, luciferase | inhibition of corepressor binding, % at 3.98 µM | Q9Y5X4;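 active = inhibition above the mean of all tested compounds plus 3 SD, cut at about 70% in these data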;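 note: higher means lower luciferase signal from less NR2E3 corepressor binding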
PG9 Ab binder: small molecules binding HIV-1 gp120 antibody PG9. TR-FRET gp120-PG9 antibody binding. inhibition, % at 6.7 µM. 360,000 compounds, 0.43% hits. AID 624416; in the data active = inhibition above about 8.5%
NR1D1 mod conf: Rev-erb alpha (human) modulation, hit confirmation | shares compounds with NR1D1 modulator | Rev-erb alpha FITC-DNA binding, fluorescence polarization, 90 min | activation, % at 25 µM | 3,000 compounds, 61% hits | AID 1259319;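 active = activation at or above a set limit, or at least 3 SD above the negative control mean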
RORg DNA counter: affects RORgamma DNA binding in a Rev-erb alpha counter-screen; IC50, µM; AID 1259320; shares compounds with NR1D1 modulator; 910 compounds, 8% hits; purified RORgamma protein-FITC-DNA binding, fluorescence polarization;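 active = Compounds whose fitted half-maximal concentration for disrupting protein-DNA binding is below 10 micromolar; the record names Rev-erb in its text, so the target is in doubt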
Of the large screens only hits and unclear results are named; the others gave an inactive call (follow-up assays come after a bar, where shown).

Cc1cc(Br)cn2c(Cc3ccccc3)c(-c3ccc(Cl)cc3)nc12	NR1D1 modulator 25.4 (no result: NR2E3 ag-1) | NR1D1 mod conf 12.4
N#CCSc1nc(-c2ccccc2)c2cc(Cl)ccc2n1	NR1D1 modulator 20.8 | NR1D1 mod conf inactive
COC(=O)c1sc2nc3c(cc2c1N)C(=O)CC(C)(C)C3	NR1D1 modulator 69.9 | NR1D1 mod conf 43.7 | RORg DNA counter inactive
COc1ccc(-n2c(=O)[nH]cc(C(=O)Nc3ccc4c(c3)OCCO4)c2=O)cc1OC	none
C=C1CC[C@H](O)C/C1=C/C=C1\CCC[C@]2(C)C([C@H](C)/C=C/[C@H](C)C(C)C)CC[C@@H]12 (stereo not given in full)	none (no result: Neddylation inh, NR2E3 ag-1, NR2E3 ag-2, PG9 Ab binder)
CNC(=O)c1ccsc1NC(=O)c1sc2ccccc2c1Cl	NR1D1 modulator 96 | NR1D1 mod conf 72 | RORg DNA counter inactive
Cc1cccc(CCNc2nc3ccccc3n3nnnc23)c1	NR1D1 modulator 44 | NR1D1 mod conf inactive
Cc1ccccc1N1C(=O)c2cccc3c(N(C)CCO)ccc(c23)C1=O	NR1D1 modulator 40.5 | NR1D1 mod conf 38.0
CC1(C(=O)Nc2ccc3c(c2)OCCO3)CN(S(C)(=O)=O)CC(=O)N1Cc1cccs1 (stereo not given)	none (no result: NR2E3 ag-1, NR2E3 ag-2)
O=C1NC[C@@H](CCCCN2C[C@H](Cc3ccccc3)N(CC3CCCCC3)C(=O)C2=O)N(CC2CCCCC2)C1=O	none (no result: NR2E3 ag-1)
COc1ccccc1Nc1ncc(C(=O)N2CCC(C(N)=O)CC2)c2ccccc12	none
CN(C)c1ccc(C(=O)OCC(=O)NCCNC(=O)COC(=O)c2ccc(N(C)C)cc2)cc1	none
CC(=O)C1CCC2C3CC=C4CC(SC(=N)N)CCC4(C)C3CCC12C (stereo not given)	none (no result: NR2E3 ag-1)
COc1cccc(OC)c1NC(=O)Cc1nn(C)c(=O)c2ccccc12	none
CCOC(=O)c1c(C)nc2sc3c(=O)n(-c4ccc(C(C)=O)cc4)cnc3c2c1-c1ccc(OC)cc1	NR1D1 modulator 31 | NR1D1 mod conf 19
Cc1cc(Br)cn2c(Cc3cccc(Cl)c3)c(-c3cccc(Cl)c3)nc12	NR1D1 modulator 22.9 (no result: NR2E3 ag-1) | NR1D1 mod conf 13.2
OCC[C@@H]1C[C@H](O)[C@@H](O)[C@]2(OCc3cc(Cl)ccc32)O1	none (no result: NR2E3 ag-1)
COc1ccc(NC(=O)c2sc3nc(N4CCCC4)c4c(c3c2N)CC(C)(C)OC4)c(OC)c1	NR1D1 modulator 53.3 | NR1D1 mod conf 29.8 | RORg DNA counter inactive
Cc1ccc(-n2c(SCC(=O)N/N=C/C=C\c3ccccc3[N+](=O)[O-])nnc2-c2ccccc2)cc1	none (no result: Neddylation inh, NR2E3 ag-1, NR2E3 ag-2, PG9 Ab binder)
O=C(NCc1ccc(F)cc1F)[C@@H]1CCCN1C(=O)[C@@H]1CCCN1C(=O)c1cccc2ccccc12	none (no result: NR2E3 ag-1)
Cc1cccc(Nc2nc3ccccc3n3nnnc23)c1	none (not shown: Neddylation inh)
N#Cc1ccc(CSc2nc3sc4c(c3c(=O)n2-c2ccc(Br)cc2)CCCC4)cc1	NR1D1 modulator 23 (no result: Neddylation inh, NR2E3 ag-1, NR2E3 ag-2, PG9 Ab binder) | NR1D1 mod conf inactive
CCc1nc(SCC(=O)NC2CCCC2)c2oc3ccccc3c2n1	NR1D1 modulator 39 | NR1D1 mod conf 56 | RORg DNA counter inactive
CCCCCCCCNS(=O)(=O)CC1NCc2ccc(C)cc21 (stereo not given)	none (no result: Neddylation inh, NR2E3 ag-1, NR2E3 ag-2, PG9 Ab binder)
CC(C)[C@H](NC(=O)c1ccc(Br)cc1)C(=O)NC1CCCCC1	none
Clc1ccccc1-c1nn2c(-c3cc(-c4ccccc4)n[nH]3)nnc2s1	NR1D1 modulator 29.7 (no result: Neddylation inh, NR2E3 ag-1, NR2E3 ag-2, PG9 Ab binder) | NR1D1 mod conf 43.8 | RORg DNA counter inactive
O=C(c1ccc(OC2CCN(Cc3ccccc3O)CC2)cc1)N1CCCCC1	NR1D1 modulator 36 | NR1D1 mod conf inactive
O=C1NC[C@@H](CCCCN2C[C@H](Cc3ccccc3)N(CCC3CCCCC3)C(=O)C2=O)N(CC2CCCCC2)C1=O	none (no result: NR2E3 ag-1)
COc1ccccc1C(=O)Nc1ccon1	none
COc1cc(OC)cc(C(=O)N(Cc2ccco2)c2c(N)n(Cc3ccccc3)c(=O)[nH]c2=O)c1	NR1D1 modulator 17.5 (no result: NR2E3 ag-1) | NR1D1 mod conf inactive
CCCn1c(N)c(C(=O)CSc2nc3ccccc3c(=O)n2Cc2ccccc2)c(=O)[nH]c1=O	NR1D1 modulator 73.8 | NR1D1 mod conf 61.4
CCOc1ccc(-n2c(SCC(=O)Nc3ccc(S(=O)(=O)Nc4cc(C)nc(C)n4)cc3)nnc2-c2ccc(C)cc2)cc1	none (no result: Neddylation inh, NR2E3 ag-1, NR2E3 ag-2, PG9 Ab binder)
COc1ccc(CCN(C)c2ccc(S(=O)(=O)N3CCCC3)cc2[N+](=O)[O-])cc1OC	none
CCOc1cccc2sc(=NC(=O)c3ccc(S(=O)(=O)N4CCOCC4)cc3)n(C)c12	NR1D1 modulator 30.2 | NR1D1 mod conf inactive
Cc1cccn2c(=O)c3cc(C(=O)N4COCC4(C)C)n(Cc4ccccc4)c3nc12	NR1D1 modulator 31.2 | NR1D1 mod conf inactive
COc1ccccc1Cc1c(-c2ccc(OC)c(OC)c2)nc2c(C)cc(Br)cn12	none (no result: NR2E3 ag-1)
COc1ccc(NC(=O)C2(C)Cc3c(-c4cccc(C(N)=O)c4)ccnc3O2)cc1OC (stereo not given)	none (no result: NR2E3 ag-1)
COc1ccc(N2C(=O)c3[nH]nc(-c4ccccc4)c3C2c2ccc(Br)cc2)cc1 (stereo not given)	none (no result: Neddylation inh, NR2E3 ag-1, NR2E3 ag-2)
CC(=O)Nc1ccc(S(=O)(=O)N(C)CC(=O)OC(C)C(=O)NC2CCCCC2)cc1 (stereo not given)	none
O=C(C[C@@H]1C[C@@H]2c3cc(NS(=O)(=O)c4ccc(F)cc4)ccc3O[C@@H]2[C@H](CO)O1)N1CCc2ccccc2C1	none (no result: NR2E3 ag-1)
COc1cccc(C(=O)Nc2ccc(-c3nc4ccccc4o3)c(O)c2)c1	NR1D1 modulator 85 | NR1D1 mod conf 64 | RORg DNA counter inactive
Brc1ccc(Sc2cnc3ccccc3n2)cc1	NR1D1 modulator 49.2 | NR1D1 mod conf 35.2 | RORg DNA counter inactive
CN(CC(=O)Nc1ccc(Cl)cc1)S(=O)(=O)c1ccc2c(c1)n(C)c(=O)c(=O)n2C	NR1D1 modulator 63.4 | NR1D1 mod conf 42.5 | RORg DNA counter inactive
COc1cc2ccccc2cc1C(=O)Nc1ccc(Br)cn1	NR1D1 modulator 36 (no result: NR2E3 ag-1) | NR1D1 mod conf 28
Cc1cccc2sc(=S)[nH]c12	none (no result: NR2E3 ag-1)
CCOC(=O)c1sc(=NC(=O)c2cccs2)n(C)c1C	NR1D1 modulator 31 | NR1D1 mod conf inactive
CC(O)(c1cccc(F)c1)c1nc(-c2cccc(C(F)(F)F)c2)cs1 (stereo not given)	none (no result: NR2E3 ag-1)
CCOC(=O)[C@@]12CCCC=C1N(CCc1ccc(Cl)cc1)C(=O)[C@H]2CC(=O)NCc1cccc(C(F)(F)F)c1	none (no result: Neddylation inh, NR2E3 ag-1, NR2E3 ag-2, PG9 Ab binder)
Cc1ccc(-n2c(SCc3cccc(F)c3)nc3sc4c(c3c2=O)CCCC4)cc1	none (no result: Neddylation inh, NR2E3 ag-1, NR2E3 ag-2, PG9 Ab binder)
C=C(C)CSc1nc(N)c2c(C)c(C)sc2n1	NR1D1 modulator 26 | NR1D1 mod conf 26
CCc1nc(SCC(=O)Nc2nccs2)c2oc3ccccc3c2n1	NR1D1 modulator 15 | NR1D1 mod conf 18
O=C(C1CCC1)N1CCc2cc(S(=O)(=O)N3CCCC3)ccc21	none (no result: Neddylation inh, NR2E3 ag-1, NR2E3 ag-2, PG9 Ab binder)

High-throughput results from PubChem BioAssay.
